The results in this text go back to ChEMBL document CHEMBL4251686, “Withaferin A and Withanolide D Analogues with Dual Heat-Shock-Inducing and Cytotoxic Activities: Semisynthesis and Biological Evaluation” (J Nat Prod, 2018).

Each structure is given as a SMILES string. The source made the active and inactive calls. No cut-off for these calls is given here. Residues, ends and D or L forms follow the SMILES beside them. *: point of attachment. Cbz = O=C(OCc1ccccc1)*

Experiment [1] concerns HEK-293T. Nature of the experiment: Induction of heat shock response in GFP-tagged human 293T cells at 1 uM after overnight incubation by luciferase reporter gene based luminometric method. Format: functional, cell-based. In a few lines:
(§1)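 Heat-shock reporter 293T cells (GFP–firefly luciferase under HSP70B′ promoter elements, FACS-enriched high responders) were seeded at 20 000 cells/well in 384-well plates and exposed to compounds at 1.0 or 5.0 μM overnight. Luciferase activity measured by luminometer. Maximal induction expressed as fold over control (Log2), mean of two biological replicates.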

Experiment [2] concerns HEK-293T. Put plainly: Induction of heat shock response in GFP-tagged human 293T cells at 1 to 5 uM after overnight incubation by luciferase reporter gene based luminometric method. Format: functional, cell-based. In a few lines:
as §1
(A reporter such as luciferase makes a cellular process visible.)

Experiment [3] can be described thus: Cytotoxicity against human CHP100 cells assessed as reduction in cell viability after 24 hrs by resazurin dye based Alamar blue assay. Format: functional. Particulars: CHP100, 24 h. In general terms: Resazurin is reduced to fluorescent resorufin, in cell work by metabolically active cells.
Experiment [4] concerns HEK-293T. Put plainly: Cytotoxicity against human 293T cells assessed as reduction in cell viability after 72 hrs by resazurin dye based Alamar blue assay. Format: functional.
In experiment [5] the test system is HEK-293T. Nature of the experiment: Induction of heat shock response in GFP-tagged human 293T cells after overnight incubation by luciferase reporter gene based luminometric method relative to control. Format: functional.
The test system of experiment [6] is HEK-293T. Nature of the experiment: Ratio of induction of heat shock response in GFP-tagged human 293T cells to IC50 for cytotoxicity against human 293T cells. Format: functional.
For experiment [7], the system named is HEK-293T. Nature of the experiment: Induction of heat shock response in GFP-tagged human 293T cells at 5 uM after overnight incubation by luciferase reporter gene based luminometric method. Format: functional, cell-based. A digest of the protocol:
as §1

Take `CC1=C(C)C(=O)O[C@@H]([C@](C)(O)[C@H]2CC[C@H]3[C@@H]4C[C@H]5O[C@]56C(=O)C=CC(=O)[C@]6(C)[C@H]4CC[C@]23C)C1`: the outcome in the experiment with HEK-293T [1] was Active.

Take `CC(=O)OCC1=C(C)C[C@H]([C@@H](C)[C@H]2[C@@H](OC(C)=O)C[C@H]3[C@@H]4C[C@H](I)[C@]5(O)[C@@H](OC(C)=O)C=CC(=O)[C@]5(C)[C@H]4CC[C@]23C)OC1=O`: in the experiment on HEK-293T [2], the result was Active. In addition, the IC50 was determined as 466 nM in experiment [3] and 417 nM with HEK-293T [4]. In the experiment on HEK-293T [5], this compound had an AUC of 235. Further, in the experiment with HEK-293T [6], the Ratio came to 0.56.

As to `CC1=C(CO)C(=O)O[C@@H]([C@@H](C)[C@H]2CC[C@H]3[C@@H]4C[C@H]5O[C@]56[C@H](O)C=CC(=O)[C@]6(C)[C@H]4CC[C@]23C)C1`, the outcome with HEK-293T [7] was Active. Moreover, the IC50 worked out at 311 nM in experiment [3] and 250 nM with HEK-293T [4]. The compound also registered an AUC in the experiment on HEK-293T [5] of 44. In addition, in the experiment with HEK-293T [6], the Ratio is recorded as 0.18.

On to `CC1=C(C)C(=O)O[C@@H]([C@](C)(O)[C@H]2CC[C@H]3[C@@H]4C[C@H]5O[C@]56[C@@H](O)C=CC(=O)[C@]6(C)[C@H]4CC[C@]23C)C1` [WITHANOLIDE D], for which the result in the experiment with HEK-293T [1] was Active. Further, the IC50 in experiment [3] is 324 nM; in the experiment on HEK-293T [4] it was 710 nM. In addition, the AUC in the experiment with HEK-293T [5] turned out to be 13. For the same compound, the Ratio in the experiment with HEK-293T [6] came to 0.02.

Take `CC(C)C[C@@H](C=O)NC(=O)[C@H](CC(C)C)NC(=O)[C@H](CC(C)C)NC(=O)OCc1ccccc1` [MG-132] (Cbz-Leu-Leu-Leu-aldehyde): the AUC in the experiment on HEK-293T [5] was 332.

`CC(=O)OCC1=C(C)C[C@H]([C@@H](C)[C@H]2[C@@H](OC(C)=O)C[C@H]3[C@@H]4C[C@H]5O[C@]56[C@@H](OC(C)=O)C=CC(=O)[C@]6(C)[C@H]4CC[C@]23C)OC1=O`: in the experiment on HEK-293T [2], the result was Active. In addition, the values for the IC50 (in experiment [3]; in the experiment on HEK-293T [4]) were 59 nM and 88 nM, respectively. For the same compound, the AUC in the experiment on HEK-293T [5] is listed as 196. Moreover, the Ratio with HEK-293T [6] is recorded as 2.23.

Take `CC(=O)O[C@H]1C=CC(=O)[C@]2(C)[C@H]3CC[C@]4(C)[C@@H]([C@@](C)(O)[C@H]5CC(C)=C(C)C(=O)O5)CC[C@H]4[C@@H]3C[C@H]3O[C@]132`: the outcome in the experiment with HEK-293T [1] was Active. Also, the results for the IC50 (in experiment [3]; in the experiment on HEK-293T [4]) were 292 nM and 141 nM, respectively. In the experiment on HEK-293T [6], the Ratio is 0.5.

For `CC1=C(CO)C(=O)O[C@@H]([C@@H](C)[C@H]2CC[C@H]3[C@@H]4C[C@H]5O[C@]56[C@@H](O)C=CC(=O)[C@]6(C)[C@H]4CC[C@]23C)C1` [WITHAFERIN A], the result with HEK-293T [2] was Active. For the same compound, the IC50 was determined as 424 nM in experiment [3] and 299 nM with HEK-293T [4]. This compound also registered an AUC in the experiment on HEK-293T [5] of 68. In addition, the Ratio with HEK-293T [6] turned out to be 0.23.

As for `CC(=O)O[C@H]1C[C@H]2[C@@H]3C[C@H]4O[C@]45[C@@H](OC(C)=O)C=CC(=O)[C@]5(C)[C@H]3CC[C@]2(C)[C@H]1[C@@](C)(O)[C@H]1CC(C)=C(C)C(=O)O1`, the result in the experiment on HEK-293T [1] was Active.

Consider `CC(=O)OCC1=C(C)C[C@H]([C@@H](C)[C@H]2CC[C@H]3[C@@H]4C[C@H]5O[C@]56[C@@H](OC(C)=O)C=CC(=O)[C@]6(C)[C@H]4C[C@@H](OC(C)=O)[C@]23C)OC1=O`, for which the outcome in the experiment with HEK-293T [2] was Active. In addition, the IC50 was 120 nM in experiment [3] and 116 nM in the experiment on HEK-293T [4]. In the experiment with HEK-293T [5], this compound displayed an AUC of 419. Also, in the experiment with HEK-293T [6], the Ratio came out at 3.61.

Take `CC(=O)OCC1=C(C)C[C@H]([C@@H](C)[C@H]2CC[C@H]3[C@@H]4C[C@H]5O[C@]56[C@H](OC(C)=O)C=CC(=O)[C@]6(C)[C@H]4CC[C@]23C)OC1=O`: in the experiment on HEK-293T [2], the outcome was Active.

As to `CC(=O)OCC1=C(C)C[C@H]([C@@H](C)[C@H]2CC[C@H]3[C@@H]4C[C@H]5O[C@]56[C@@H](OC(C)=O)C=CC(=O)[C@]6(C)[C@H]4CC[C@]23C)OC1=O`, the result in the experiment on HEK-293T [2] was Active. Further, in the experiment with HEK-293T [5], the AUC was 351.

The compound `CC(C)c1cc(-c2n[nH]c(=O)n2-c2ccc3c(ccn3C)c2)c(O)cc1O` [GANETESPIB] showed an AUC in the experiment on HEK-293T [5] of 59.

A word on the IC50: it is the concentration needed to halve the response being measured.
